Test results from ChEMBL document CHEMBL4014352, “Paying the Price of Desolvation in Solvent-Exposed Protein Pockets: Impact of Distal Solubilizing Groups on Affinity and Binding Thermodynamics in a Series of Thermolysin Inhibitors” (J Med Chem, 2017).
Active and inactive are the calls of the source. The calls are words filed in the database; no cut-off is given here.

How the values were obtained:
[1] = biological target: T1, Thermolysin (Bacillus thermoproteolyticus) (UniProt P00800); test: Binding affinity to Bacillus thermoproteolyticus thermolysin using HEPES buffer by ITC
T1 sequence (whole entry): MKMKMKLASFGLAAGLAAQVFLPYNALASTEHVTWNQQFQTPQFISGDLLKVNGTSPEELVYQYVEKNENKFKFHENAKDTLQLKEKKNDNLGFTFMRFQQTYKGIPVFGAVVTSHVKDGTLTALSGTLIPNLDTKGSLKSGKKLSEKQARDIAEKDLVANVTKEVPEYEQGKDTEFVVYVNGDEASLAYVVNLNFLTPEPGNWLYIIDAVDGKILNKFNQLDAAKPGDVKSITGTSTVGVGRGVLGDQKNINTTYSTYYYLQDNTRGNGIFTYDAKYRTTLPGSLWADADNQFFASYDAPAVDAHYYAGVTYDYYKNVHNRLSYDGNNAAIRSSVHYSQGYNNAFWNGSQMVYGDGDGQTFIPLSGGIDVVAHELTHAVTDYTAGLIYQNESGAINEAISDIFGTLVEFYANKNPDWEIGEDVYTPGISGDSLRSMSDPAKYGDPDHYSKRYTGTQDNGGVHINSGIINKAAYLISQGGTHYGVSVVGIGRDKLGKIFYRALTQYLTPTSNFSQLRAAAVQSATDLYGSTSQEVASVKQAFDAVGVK
Procedure, shortened: (§1)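 Freeze-dried thermolysin was dissolved just before each run in 20 mM buffer (HEPES, PIPES or sodium cacodylate, as in the line), 2 mM CaCl2 and 500 mM NaSCN, pH 7.5. ITC ran at 298 K with 10–15 injections, using either 250 μM protein with 3–3.5 mM ligand or 48 μM protein with 1 mM ligand. Ligand concentrations were corrected for qNMR purity. Each titration was run at least in duplicate.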

[2] = biological target: T1, Thermolysin (Bacillus thermoproteolyticus); test: Binding affinity to Bacillus thermoproteolyticus thermolysin using cacodylate buffer by ITC; procedure, shortened: as §1
[3] = biological target: T1, Thermolysin (Bacillus thermoproteolyticus); test: Binding affinity to Bacillus thermoproteolyticus thermolysin using PIPES buffer by ITC; procedure, shortened: as §1

Compound | Activity [1] | Activity [2] | Activity [3]
CC[C@H](NC(=O)[C@H](CC(C)C)NP(=O)(O)CNC(=O)OCc1ccccc1)C(=O)O | Active | Active | Active
CC(C)C[C@H](NP(=O)(O)CNC(=O)OCc1ccccc1)C(=O)N[C@@H](CCN)C(=O)O | Active | Active | Active
CCC[C@H](NC(=O)[C@H](CC(C)C)NP(=O)(O)CNC(=O)OCc1ccccc1)C(=O)O | Active | Active | Active
CC(C)C[C@H](NP(=O)(O)CNC(=O)OCc1ccccc1)C(=O)NCCCN | Active | Active | Active
CC(C)C[C@H](NP(=O)(O)CNC(=O)OCc1ccccc1)C(=O)N[C@@H](CCCN)C(=O)O | Active | Active | Active
CCNC(=O)[C@H](CC(C)C)NP(=O)(O)CNC(=O)OCc1ccccc1 | Active | Active | Active
CC(C)C[C@H](NP(=O)(O)CNC(=O)OCc1ccccc1)C(=O)NCN | Active | Active | Active

Results, then the compound that gave them:

Activity [1] | Activity [2] | Activity [3] | Compound
Active | Active | Active | CC(C)C[C@H](NP(=O)(O)CNC(=O)OCc1ccccc1)C(=O)NCCN
Active | Active | Active | CC(C)C[C@H](NP(=O)(O)CNC(=O)OCc1ccccc1)C(=O)NCCCCN
Active | Active | Active | CC(C)C[C@H](NP(=O)(O)CNC(=O)OCc1ccccc1)C(=O)N[C@@H](CCCCN)C(=O)O
Active | Active | Active | CCCNC(=O)[C@H](CC(C)C)NP(=O)(O)CNC(=O)OCc1ccccc1
Active | Active | Active | CC(C)C[C@H](NP(=O)(O)CNC(=O)OCc1ccccc1)C(=O)N[C@@H](CN)C(=O)O
